Assay results reported in ChEMBL document CHEMBL1123557, “N-substituted 1,2,3,4,4a,5,6,10b-octahydrobenzo[f]quinolines and 3-phenylpiperidines: effects on central dopamine and sigma receptors” (J Med Chem, 1987).
Active and inactive are the calls of the source. No cut-off for these calls is given here.

Assays:
[1] = tested on: Rattus norvegicus; assay: post-synaptic dopaminergic effect was assessed by the increase in locomotor activity at 30 min time interval by 25 umol/kg dosage administration; format: functional
[2] = molecular target: Sigma non-opioid intracellular receptor 1 (Rattus norvegicus, UniProt Q9R0C9); assay: In vitro for binding affinity against sigma receptor using [3H](+)-3-PPP as radioligand
Sequence of Sigma non-opioid intracellular receptor 1 (Q9R0C9 whole entry): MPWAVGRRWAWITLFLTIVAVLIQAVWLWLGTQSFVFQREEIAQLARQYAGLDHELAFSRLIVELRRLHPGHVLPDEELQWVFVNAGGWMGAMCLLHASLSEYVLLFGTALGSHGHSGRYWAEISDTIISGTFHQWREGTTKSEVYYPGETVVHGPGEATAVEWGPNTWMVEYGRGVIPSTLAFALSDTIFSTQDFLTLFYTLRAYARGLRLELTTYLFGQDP
How it was run: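 Whole rat brain membranes (male Sprague-Dawley) in 50 mM Tris-HCl pH 8.0. Nonspecific binding defined with 1 μM haloperidol. Rapid filtration onto PEI-treated glass fiber filters, scintillation counting. IC50 from iterative curve fitting.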

[3] = molecular target: T1, D(2) dopamine receptor (Rattus norvegicus, UniProt P61169); assay: Binding affinity against Dopamine receptor D2 using [3H]spiperone as radioligand
T1 sequence (P61169 whole entry): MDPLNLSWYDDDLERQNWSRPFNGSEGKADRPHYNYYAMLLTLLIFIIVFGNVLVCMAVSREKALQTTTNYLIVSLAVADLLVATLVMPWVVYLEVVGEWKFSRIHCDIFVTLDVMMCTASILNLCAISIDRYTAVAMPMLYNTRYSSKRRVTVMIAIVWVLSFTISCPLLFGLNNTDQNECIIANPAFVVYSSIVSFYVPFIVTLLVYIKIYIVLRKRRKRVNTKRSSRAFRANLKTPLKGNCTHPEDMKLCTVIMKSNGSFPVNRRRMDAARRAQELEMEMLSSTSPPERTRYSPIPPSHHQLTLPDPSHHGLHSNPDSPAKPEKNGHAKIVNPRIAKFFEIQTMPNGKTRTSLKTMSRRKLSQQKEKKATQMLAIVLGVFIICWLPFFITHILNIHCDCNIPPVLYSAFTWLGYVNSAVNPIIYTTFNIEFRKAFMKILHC
How it was run: (§1)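 Rat striatal membranes (male Sprague-Dawley, 150–250 g), washed three times in 50 mM Tris-HCl pH 7.7. 0.2–0.4 nM [3H]spiperone with 100 mM NaCl and 3 mM MgCl2, about 2 mg tissue, 15 min at 37 °C. Nonspecific binding defined with 1 μM haloperidol. Bound ligand collected by filtration onto PEI-treated glass fiber filters and counted by scintillation. Competition curves fitted iteratively.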

[4] = tested on: Dopamine D2 receptor (Rattus norvegicus); assay: Effective dose required for DOPA accumulation (presynaptic dopaminergic effect) in rat
[5] = molecular target: D(2) dopamine receptor (Rattus norvegicus) (UniProt P61169); assay: Tested in vivo for binding affinity against Dopamine receptor D2 using nonradiolabeled 5,6-di-n-Pr-ADTN; format: organism-based; parameters: concentration or dose not given beside the values
Sequence of D(2) dopamine receptor (Rattus norvegicus) (P61169 whole entry): as above

[6] = tested on: Rattus norvegicus; assay: post-synaptic dopaminergic effect was assessed by the increase in locomotor activity at 30 min time interval by 3.1 umol/kg dosage administration; format: functional
[7] = species on record: Rattus norvegicus; assay: Effective dose required for DOPA accumulation (presynaptic dopaminergic effect) in rat; I is inactive; format: functional, organism-based
How it was run: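 Male Sprague-Dawley rats (200–300 g); drug in saline given sc. DOPA measured by HPLC with electrochemical detection in each brain area. Dose-response curves used four to six dose levels per substance and area.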

[8] = tested on: Rattus norvegicus; assay: post-synaptic dopaminergic effect was assessed by the increase in locomotor activity at 30 min time interval by 14 umol/kg dosage administration; format: functional
[9] = tested on: Rattus norvegicus; assay: post-synaptic dopaminergic effect was assessed by the increase in locomotor activity at 30 min time interval by 50 umol/kg dosage administration; format: functional
[10] = tested on: Rattus norvegicus; assay: post-synaptic dopaminergic effect was assessed by the increase in locomotor activity at 30 min time interval by 10.6 umol/kg dosage administration; format: functional
[11] = tested on: Rattus norvegicus; assay: post-synaptic dopaminergic effect was assessed by the increase in locomotor activity at 30 min time interval by 213 umol/kg dosage administration; format: functional
[12] = molecular target: T1, D(2) dopamine receptor; assay: Compound was tested in vitro for binding affinity against Dopamine receptor D2 using [3H]-spiperone as radioligand; how it was run: as §1
[13] = tested on: Rattus norvegicus; assay: post-synaptic dopaminergic effect was assessed by the increase in locomotor activity at 30 min time interval by 1.06 umol/kg dosage administration; format: functional
[14] = tested on: Rattus norvegicus; assay: post-synaptic dopaminergic effect was assessed by the increase in locomotor activity at 30 min time interval by 53 umol/kg dosage administration; format: functional
[15] = tested on: Rattus norvegicus; assay: post-synaptic dopaminergic effect was assessed by the increase in locomotor activity at 30 min time interval by 133 umol/kg dosage administration; format: functional
[16] = tested on: Rattus norvegicus; assay: post-synaptic dopaminergic effect was assessed by the increase in locomotor activity at 30 min time interval by 13 umol/kg dosage administration; format: functional
[17] = tested on: Rattus norvegicus; assay: post-synaptic dopaminergic effect was assessed by the increase in locomotor activity at 30 min time interval by 200 umol/kg dosage administration; format: functional
[18] = tested on: Rattus norvegicus; assay: post-synaptic dopaminergic effect was assessed by the increase in locomotor activity at 30 min time interval by 100 umol/kg dosage administration; format: functional
[19] = tested on: Rattus norvegicus; assay: post-synaptic dopaminergic effect was assessed by the increase in locomotor activity at 30 min time interval by 3.3 umol/kg dosage administration; format: functional
How it was run: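 Test substance dissolved in saline immediately before use, occasionally with a few drops of glacial acetic acid and/or moderate heating; dosing solutions at neutral pH. Locomotor activity is the behavioral read-out of postsynaptic dopamine receptor stimulation.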

[20] = tested on: Rattus norvegicus; assay: post-synaptic dopaminergic effect was assessed by the increase in locomotor activity at 30 min time interval by 106 umol/kg dosage administration; format: functional
[21] = tested on: Rattus norvegicus; assay: post-synaptic dopaminergic effect was assessed by the increase in locomotor activity at 30 min time interval by 265 umol/kg dosage administration; format: functional
[22] = molecular target: T1, D(2) dopamine receptor; assay: Compound was tested in vivo for binding affinity against D2 receptor using nonradiolabeled 5,6-di-n-Pr-ADTN; format: organism-based
[23] = tested on: Rattus norvegicus; assay: post-synaptic dopaminergic effect was assessed by the increase in locomotor activity at 30 min time interval by 7 umol/kg dosage administration; format: functional

Structure (SMILES)	IC50 [2] [nM]	IC50 [3] [nM]	further results
Oc1cccc2c1CCC1C2CCCN1CCc1ccccc1 (racemic)	65	6	Accumulated counts [1]: 143; ED50 [4]: 0.043 µmol/kg; Control [5]: 67%
CCCCN1CCCC2c3cccc(O)c3CCC21 (racemic)	23	38	Accumulated counts [6]: 196; ED50 [4]: 0.08 µmol/kg; Control [5]: 57%
CCCCN1CCCC2c3cc(O)ccc3CCC21 (racemic; 23) [listing 1 of 2 here]	–	–	ED50 [7]: inactive
CCCCN1CCC[C@H](c2cccc(O)c2)C1	9	2670	Accumulated counts [8]: 180; Control [5]: 74%
Oc1ccc2c(c1)C1CCCN(Cc3ccccc3)C1CC2 (racemic)	11	3440	ED50 [7]: inactive; Accumulated counts [9]: 78
CCCN1CCCC2c3cc(O)ccc3CCC21 (stereo in doubt; form 1) [listing 1 of 2 here]	520	–	Accumulated counts [10]: 28
CCCN1CCC[C@@H](c2cccc(O)c2)C1 [PRECLAMOL]	–	–	Accumulated counts [11]: 12; Control [5]: 33%
CCCCN1CCCC2c3cc(O)ccc3CCC21 (racemic; 33)	35	–	IC50 [12]: 10400 nM
Oc1cccc([C@H]2CCCN(CCc3ccccc3)C2)c1	8	1240	Accumulated counts [8]: 26
COc1ccc2c(c1)C1CCCN(CCc3ccccc3)C1CC2 (racemic)	14	435	–
CCCN1CCCC2c3cc(O)ccc3CCC21 (racemic; 32) [listing 1 of 2 here]	–	–	ED50 [7]: inactive
Oc1ccc2c(c1)C1CCCN(CCc3ccccc3)C1CC2 (racemic)	27	990	Accumulated counts [1]: 72; ED50 [7]: inactive
CCCN1CCCC2c3cc(O)ccc3CCC21 (stereo in doubt; form 2) [listing 1 of 2 here]	21	25	Accumulated counts [13]: 155
Oc1ccc2c(c1)C1CCCNC1CC2 (racemic; 18) [listing 1 of 2 here]	–	–	Control [5]: 90%
CCCCN1CCC[C@@H](c2cccc(O)c2)C1	31	275	Accumulated counts [14]: 63; Control [5]: 43%
CN1CCC[C@H](c2cccc(O)c2)C1	373	4120	Accumulated counts [15]: 88
CCCN1CCCC2c3ccc(O)cc3CCC21 (racemic; 30) [listing 1 of 2 here]	40	13000	–
COc1ccc2c(c1)C1CCCN(Cc3ccccc3)C1CC2 (racemic)	–	5520	ED50 [7]: inactive; Accumulated counts [9]: 21
Oc1ccc2c(c1)C1CCCNC1CC2 (racemic; 31) [listing 1 of 2 here]	11600	30400	–
Oc1cccc2c1CC[C@H]1NCCC[C@H]21	2370	1550	–
CCCN1CCC[C@H]2c3cccc(O)c3CC[C@@H]21	438	34	Accumulated counts [6]: 78
CCCN1CCCC2c3ccc(O)cc3CCC21 (racemic; 17)	10	730	–
CCCN1CCC[C@H](c2cccc(O)c2)C1	–	–	Accumulated counts [16]: 78; Control [5]: 84%
CCCN1CCCC2c3cc(O)ccc3CCC21 (racemic; 21) [listing 1 of 2 here]	19	101	Accumulated counts [13]: 188
Oc1cccc([C@@H]2CCCNC2)c1	15600	1750	ED50 [7]: inactive; Accumulated counts [17]: 4
CCCN1CCCC2c3cc(O)ccc3CCC21 (stereo in doubt; form 2) [listing 2 of 2 here]	–	–	ED50 [4]: 0.004 µmol/kg

Structure (SMILES)	IC50 [2] [nM]	IC50 [3] [nM]	further results
CCCN1CCC[C@@H]2c3cccc(O)c3CC[C@@H]21 (racemic) [listing 1 of 2 here]	–	–	ED50 [7]: inactive
CCCCN1CCCC2c3cc(OC)ccc3CCC21 (racemic)	5	3840	ED50 [7]: inactive; Accumulated counts [9]: 135
CCCN1CCCC2c3cc(O)ccc3CCC21 (racemic; 32) [listing 2 of 2 here]	66	6700	–
CN1CCCC(c2cccc(O)c2)C1 (stereo not drawn)	1910	1950	Accumulated counts [18]: 36
CC(C)N1CCC[C@@H](c2cccc(O)c2)C1	208	355	Accumulated counts [19]: 38
CCCN1CCC[C@H]2c3cccc(O)c3CC[C@H]21	197	> 100000	ED50 [7]: inactive
Oc1cccc2c1CCC1NCCCC21 (racemic)	14900	7500	ED50 [7]: inactive; Accumulated counts [20]: 10
Oc1cccc2c1CC[C@@H]1NCCC[C@@H]21	3610	92	–
CCCN1CCCC2c3ccc(O)cc3CCC21 (racemic; 30) [listing 2 of 2 here]	–	–	ED50 [7]: inactive
CCCCN1CCCC2c3cc(O)ccc3CCC21 (racemic; 23) [listing 2 of 2 here]	10	2990	Accumulated counts [9]: 75
CCCN1CCCC(c2ccc(O)cc2)C1 (stereo not drawn)	276	13000	ED50 [7]: inactive
CCN1CCCC2c3cccc(O)c3CCC21 (racemic)	236	102	Accumulated counts [6]: 19; Control [5]: 54%
Oc1cccc([C@H]2CCCNC2)c1	4570	435	Accumulated counts [21]: 47
CCCN1CCCC2c3cc(O)ccc3CCC21 (stereo in doubt; form 1) [listing 2 of 2 here]	–	–	ED50 [4]: 0.25 µmol/kg
CN1CCCC2c3cccc(O)c3CCC21 (racemic)	610	114	Control [5]: 33%; Accumulated counts [18]: 40
CCCN1CCCC2c3c(O)cccc3CCC21 (racemic)	1930	61800	ED50 [7]: inactive
CCCN1CCC[C@@H]2c3cccc(O)c3CC[C@@H]21 (racemic) [listing 2 of 2 here]	416	2100	–
Oc1ccc2c(c1)C1CCCNC1CC2 (racemic; 18) [listing 2 of 2 here]	1940	895	Accumulated counts [20]: 10
CCCN1CCCC2c3cc(O)ccc3CCC21 (racemic; 21) [listing 2 of 2 here]	–	–	ED50 [4]: 0.008 µmol/kg; Control [5]: 68%
CCN1CCCC2c3cc(O)ccc3CCC21 (racemic)	70	110	ED50 [4]: 0.017 µmol/kg; Control [5]: 57%; Accumulated counts [13]: 47
CN1CCCC2c3cc(O)ccc3CCC21 (racemic)	221	265	Accumulated counts [20]: 60; ED50 [4]: 0.4 µmol/kg; Control [5]: 57%
CCCN1CCC[C@@H]2c3cccc(O)c3CC[C@@H]21	48	160	Accumulated counts [6]: 59
Oc1ccc2c(c1)C1CCCNC1CC2 (racemic; 31) [listing 2 of 2 here]	–	–	ED50 [7]: inactive
CCCN1CCCC2c3cccc(O)c3CCC21 (racemic)	–	–	Accumulated counts [6]: 163; IC50 [22]: 63 nM
Oc1cccc([C@@H]2CCCN(CCc3ccccc3)C2)c1	16	44	Accumulated counts [23]: 71
CC(C)N1CCC[C@H](c2cccc(O)c2)C1	247	12100	Accumulated counts [14]: 49
